Assay [1] can be described thus: (§1) Inhibition of Norwalk virus recombinant His6-tagged protease using EDANS-EPDFHLQGPEDLAK-Dabcyl as substrate preincubated for 45 mins followed by substrate addition measured every 1 min for 30 mins by FRET analysis. An outline of the steps:
(§2)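 Protease purified on Ni-NTA, used at 0.5 μM final. Preincubated with inhibitor (0, 0.05, 0.2, 1, 5, 20, 100, 150 μM) in 50 mM NaH2PO4 pH 8, 50 mM NaCl, 5 mM TCEP, room temperature. Substrate added to 30 μM final. Fluorescence read at ex 360/em 460 nm at 37 °C. Ki derived from initial velocities by Morrison tight-binding fit.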

A further assay deals with Norwalk virus. Described as §1. An outline of the steps: as §2
Assay [2] can be described thus: Inhibition of Houston virus recombinant His6-tagged protease using EDANS-EPDFHLQGPEDLAK-Dabcyl as substrate preincubated for 45 mins followed by substrate addition measured every 1 min for 30 mins by FRET analysis. Details: species or system genotype 2. The procedure, abridged: as §2
The nature of assay [3]: Selectivity ratio of Ki for Houston virus recombinant His6-tagged protease to Ki for Norwalk virus recombinant His6-tagged protease.

Our source for the Ki, inhibition and Ratio Ki values is ChEMBL document CHEMBL3132758, “Synthesis, Activity and Structure-Activity Relationship of Noroviral Protease Inhibitors” (Medchemcomm, 2013).

The source made the active and inactive calls. The rule behind the calls is not given here. Non-standard residues stand in square brackets, D forms with d. Residues, ends and D or L forms follow the SMILES beside them. *: point of attachment. Pyrrolidide = C1CCN(*)C1; Cbz = O=C(OCc1ccccc1)*; Dap = NC[C@H](N)C(=O)O

One may read the Ki as a measure of affinity in units of concentration, obtained from inhibition or displacement. Consider `CC(=O)[C@H](CCC(=O)N(C)C)NC(=O)[C@H](Cc1ccccc1)NC(=O)[C@H](CC(C)C)NC(=O)OCc1ccccc1`, for which the Ki in assay [1] is 150 µM.
Still for that read-out and setting: the same measure for `CC(C)C[C@H](NC(=O)OCc1ccccc1)C(=O)N[C@@H](Cc1ccccc1)C(=O)N[C@H](C=O)CCC(=O)NC1CC1`: 1.4 µM.
`CCOC(=O)/C=C/[C@H](CCC(=O)N(C)C)NC(=O)[C@H](Cc1ccccc1)NC(=O)[C@H](CC(C)C)NC(=O)OCc1ccccc1`: in the assay with Norwalk virus, the inhibition result is “inactive”.
On to `CCOC(=O)/C=C/[C@H](CCC(N)=O)NC(=O)[C@H](Cc1ccccc1)NC(=O)[C@H](CC(C)C)NC(=O)OCc1ccccc1`, for which the inhibition entry with Norwalk virus was “inactive”.
Same read-out and setting: the same measure for `CCOC(=O)/C=C/[C@H](CNC(C)=O)NC(=O)[C@H](Cc1ccccc1)NC(=O)[C@H](CC(C)C)NC(=O)OCc1ccccc1`: “inactive”.
In the case of `CC(=O)N[C@@H](CC(C)C)C(=O)N[C@@H](Cc1ccccc1)C(=O)N[C@H](C=O)CCC(=O)N(C)C` (Ac-Leu-Phe-Glu(NMe2)-aldehyde), the Ki in assay [1] was 39 µM.
On to `CC(C)C[C@H](NC(=O)[C@H](C)NC(=O)OCc1ccccc1)C(=O)N[C@H](C=O)CCC(=O)N(C)C` (Cbz-Ala-Leu-Glu(NMe2)-aldehyde), for which the results for the Ki in assay [2] and in assay [1] were 4.6 µM and 0.59 µM, respectively. In assay [3], the Ratio Ki was 10.
With `CN(C)C(=O)CC[C@@H](C=O)NC(=O)[C@H](Cc1ccccc1)NC(=O)[C@H](CC(N)=O)NC(=O)OCc1ccccc1` (Cbz-Asn-Phe-Glu(NMe2)-aldehyde), the inhibition constant (Ki) in assay [1] was determined as 1.6 µM.
Turning to `CC(C)C[C@H](NC(=O)[C@H](CCC(N)=O)NC(=O)OCc1ccccc1)C(=O)N[C@H](C=O)CCC(=O)N(C)C` (Cbz-Gln-Leu-Glu(NMe2)-aldehyde), the Ki in assay [2] was determined as 4.3 µM; in assay [1], 0.31 µM. Besides, the Ratio Ki in assay [3] came out at 10.
As for `CC(C)C[C@H](NC(=O)[C@H](Cc1c[nH]cn1)NC(=O)OCc1ccccc1)C(=O)N[C@H](C=O)CCC(=O)N(C)C` (Cbz-His-Leu-Glu(NMe2)-aldehyde), the inhibition constant (Ki) in assay [1] turned out to be 1.9 µM.
The same measure, in the same setting: for `CNC(=O)CC[C@@H](C=O)NC(=O)[C@H](Cc1ccccc1)NC(=O)[C@H](CC(C)C)NC(=O)OCc1ccccc1` (Cbz-Leu-Phe-Glu(NHMe)-aldehyde) the value was 5.1 µM.
For `CC(C)C[C@H](NC(=O)OCc1ccccc1)C(=O)N[C@@H](Cc1ccccc1)C(=O)N[C@H](C=O)CCC(=O)N(C)C` (Cbz-Leu-Phe-Glu(NMe2)-aldehyde), the values for the inhibitory constant (Ki) in assay [2] and in assay [1] were 7.5 µM and 0.12 µM, respectively. Besides, the Ratio Ki in assay [3] worked out at 60.
In the case of `CC(C)C[C@H](NC(=O)OCc1ccccc1)C(=O)N[C@@H](Cc1ccccc1)C(=O)N[C@H](C=O)CCC(=O)N1CCCC1` (Cbz-Leu-Phe-Glu(Pyrrolidide)-aldehyde), the Ki in assay [1] was 0.075 µM.
As for `CC(=O)NC[C@@H](C=O)NC(=O)[C@H](Cc1ccccc1)NC(=O)[C@H](CC(C)C)NC(=O)OCc1ccccc1` (Cbz-Leu-Phe-[Dap](Ac)-aldehyde), the inhibitory constant (Ki) came out at 14 µM in assay [2] and 1.5 µM in assay [1]. In assay [3], the Ratio Ki is 10.
As to `CC(C)C[C@H](NC(=O)OCc1ccccc1)C(=O)N1CCC[C@H]1C(=O)N[C@H](C=O)CCC(=O)N(C)C` (Cbz-Leu-Pro-Glu(NMe2)-aldehyde), the inhibition constant Ki in assay [1] came out at 46 µM.
Still for that read-out and setting: the same measure for `CC(C)[C@H](NC(=O)OCc1ccccc1)C(=O)N1CCC[C@H]1C(=O)N[C@H](C=O)CCC(=O)N(C)C` (Cbz-Val-Pro-Glu(NMe2)-aldehyde): 8.2 µM.
